Data on one compound can be found in ChEMBL document CHEMBL1759837, “Studies on chemical modification and biology of a natural product, gambogic acid (III): determination of the essential pharmacophore for biological activity” (Eur J Med Chem, 2011).

The test system of data set [1] is SMMC-7721. The data set can be described thus: Antiproliferative activity against human SMMC7721 cells after 24 hrs by MTT assay. The format is functional, cell-based. To be noted: SMMC-7721, 24 h. A digest of the protocol: (§1)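 Cells grown at 37 °C in humidified 5% CO2 with benzylpenicillin and streptomycin. Compounds came from 0.01 mol/L DMSO stocks and were tested at eight two-fold dilutions in triplicate, with medium-only controls, for 24 h. MTT absorbance was read at 570 nm. Survival = A_treatment/A_control × 100. IC50 is the concentration giving 50% viability inhibition, as the mean of two separate experiments.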

In data set [2] the test system is Heps hepatoma (Mus musculus). The data set can be described thus: Antitumor activity against murine Heps hepatoma cells transplanted in iv dosed Kunming mouse assessed as tumor growth inhibition administered 24 hrs after tumor implantation one dose per two day for total of four treatment measured after 24 hrs last postdose.
Data set [3] has as its system HepG2. The data set can be described thus: Induction of apoptosis in human HepG2 cells assessed as activation of caspase 3 after 24 hrs by colorimetric assay. The format is functional, cell-based. The method, boiled down:
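Kit colorimetric caspase-3 test. HepG2 cells treated at 1, 2 or 4 µM for 24 h at 37 °C, then lysed on ice 20 min and centrifuged. Supernatant containing 200 µg total protein incubated with Ac-DEVD-pNA 4 h at 37 °C; absorbance read at 405 nm. Fold activity = OD treated / OD control; mean ± SD, t-test.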

The test system of data set [4] is Mus musculus. The experiment in a line: Toxicity in Kunming mouse xenografted with human HepG2 cells assessed as change in body weight at 12.5 mg/kg, iv administered 24 hrs after tumor implantation one dose per two day for total of four treatment measured after 24 hrs last postdose (reference value: 20.20 +/- 1.99 g). The note with it: in vivo. On the set-up: dose 12.5 mg/kg, route intravenous. The format is organism-based. A general note: In xenograft studies the graft and the host belong to different species.

For data set [5], the system named is HepG2. The experiment in a line: Induction of apoptosis in human HepG2 cells assessed as late apoptotic cells at 1 uM after 24 hrs using annexin V-propidium iodide staining by flow cytometry (reference value: 3.4%). The format is functional.
The test system of data set [6] is HepG2. The data set can be described thus: Induction of apoptosis in human HepG2 cells assessed as late apoptotic cells at 4 uM after 24 hrs using annexin V-propidium iodide staining by flow cytometry (reference value: 3.4%). The format is functional. A general note: A flow cytometer gives signals particle by particle.
Data set [7] deals with HepG2. The data set can be described thus: Induction of apoptosis in human HepG2 cells assessed as viable cells at 1 uM after 24 hrs using annexin V-propidium iodide staining by flow cytometry (reference value: 93.2%). The format is functional. The note with it: HepG2, 24 h, read-out: Activity.
Data set [8] has as its system HepG2. The data set can be described thus: Cell cycle arrest in human HepG2 cells assessed as accumulation at G2/M phase at 1 uM after 24 hrs using propidium iodide by Flow cytometry. The format is functional, cell-based. The method, boiled down:
(§2)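 HepG2 cells synchronised by 24 h serum starvation, then treated 24 h at 1, 2 or 4 µM. Cells fixed overnight in 70% ethanol at 4 °C and stained 15 min at 37 °C in the dark with hypotonic PI solution (0.1% sodium citrate, 0.1% Triton X-100, 0.05 mg/ml PI, 0.01 mg/ml RNase). DNA content measured by flow cytometry.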

For data set [9], the system named is HepG2. The data set can be described thus: Induction of apoptosis in human HepG2 cells assessed as cell distortion at 4 uM after 24 hrs using by inverted light microscopy. The format is functional, cell-based. The method, boiled down:
(§3)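 HepG2 cells seeded at 1 × 10⁵ cells/well and treated 24 h at 1, 2 or 4 µM. Living cells first viewed under inverted light microscope (×200). Cells then fixed 20 min in 4% paraformaldehyde, stained 10 min with DAPI (1 mg/ml) and examined by fluorescence microscopy (×400, 340 nm excitation) for nuclear changes and apoptotic bodies.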

Data set [10] deals with HepG2. The experiment in a line: Induction of apoptosis in human HepG2 cells assessed as viable cells at 4 uM after 24 hrs using annexin V-propidium iodide staining by flow cytometry (reference value: 93.2%). The format is functional. To be noted: HepG2, 24 h, read-out: Activity.
Data set [11] concerns HepG2. The data set can be described thus: Induction of apoptosis in human HepG2 cells assessed as induction of cell integrity at 1 uM after 24 hrs by light microscopy. The format is functional, cell-based. The method, boiled down: as §3
The subject of data set [12] is HepG2. The experiment in a line: Induction of apoptosis in human HepG2 cells assessed as pre-necrotic cells at 4 uM after 24 hrs using annexin V-propidium iodide staining by flow cytometry (reference value: 0.5%). The format is functional.
For data set [13], the system named is HepG2. The experiment in a line: Induction of apoptosis in human HepG2 cells assessed as early apoptotic cells at 2 uM after 24 hrs using annexin V-propidium iodide staining by flow cytometry (reference value: 3%). The format is functional.
Data set [14] relates to HepG2. The data set can be described thus: Induction of apoptosis in human HepG2 cells assessed as cell membrane blebbing and shrinkage at 4 uM after 24 hrs using by inverted light microscopy. The format is functional, cell-based. A digest of the protocol: as §3
The test system of data set [15] is HepG2. The data set can be described thus: Induction of apoptosis in human HepG2 cells assessed as pre-necrotic cells at 2 uM after 24 hrs using annexin V-propidium iodide staining by flow cytometry (reference value: 0.5%). The format is functional.
Data set [16] deals with HepG2. The experiment in a line: Induction of apoptosis in human HepG2 cells assessed as decrease in pro-caspase-3 expression at 2 uM after 24 hrs by Western blot analysis. The format is functional, cell-based. A digest of the protocol:
(§4)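 HepG2 cells treated 24 h at 1, 2 or 4 µM. Lysed in Tris-Cl pH 6.8 buffer containing SDS, glycerol, β-mercaptoethanol, PMSF and aprotinin; cleared at 12 000 × g, 15 min, 4 °C. Protein measured by BCA. Samples run on 15% SDS-PAGE, transferred to PVDF, probed overnight at 4 °C with primary antibodies against bcl-2, bax and pro-caspase-3, then IRDye 800 secondary 1 h at 37 °C.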
(Immunoblotting shows a protein as a band on a membrane.)

For data set [17], the system named is MCF7. The experiment in a line: Antiproliferative activity against human MCF7 cells after 24 hrs by MTT assay. The format is functional, cell-based. The note with it: MCF7, 24 h. The method, boiled down: as §1
Data set [18] relates to Mus musculus. The data set can be described thus: Toxicity in Kunming mouse xenografted with human HepG2 cells assessed as irritation on vein vascular at 12.5 to 50 mg/kg, iv administered 24 hrs after tumor implantation one dose per two day for total of four treatment measured after 24 hrs last postdose. To be noted: in vivo. On the set-up: dose 12.5-50 mg/kg, route intravenous. The format is organism-based.

In data set [19] the test system is HepG2. The experiment in a line: Induction of apoptosis in human HepG2 cells assessed as bright condensed chromatin in nuclei at 1 uM after 24 hrs by fluorescence microscopy.
The subject of data set [20] is HepG2. The data set can be described thus: Induction of apoptosis in human HepG2 cells assessed as effect on bax protein expression at 1 uM after 24 hrs by Western blot analysis. The format is functional, cell-based. A digest of the protocol: as §4
The subject of data set [21] is HepG2. The experiment in a line: Induction of apoptosis in human HepG2 cells assessed as decrease in bcl-2 expression at 2 uM after 24 hrs by Western blot analysis. The format is functional, cell-based. The method, boiled down: as §4
The subject of data set [22] is HepG2. The experiment in a line: Cell cycle arrest in human HepG2 cells assessed as accumulation at G2/M phase at 4 uM after 24 hrs using propidium iodide by Flow cytometry. The format is functional, cell-based. A digest of the protocol:
as §2

Calls of active or inactive are those of the source. The rule behind the calls is not given here.

As usually defined, the IC50 is the midpoint of a concentration-inhibition curve. Low values mean inhibition by little substance, high ones a need for much substance.

For the compound `CC(C)=CCC12OC(C)(C)C3CC(C=C4C(=O)c5c(O)cccc5OC431)C2=O` (configuration not stated), the IC50 in data set [1] amounted to 8.06 µM; in [17], 9.16 µM. For the same compound, the inhibition entry in data set [2] was “Dose-dependent effect”. The Activity result is “Dose-dependent effect” in data set [3]; 26.3 g in data set [4]; 4.8% in data set [5]; 7.4% in data set [6]; 1.1% in data set [12]; 18.9% in [13]. The Activity is given as 1.1% in data set [15] and “Non-toxic” in data set [18]. Further, the viability at 1 µM in data set [7] amounted to 86.3%. The result in [8], in [9], in data set [11], in data set [14], in [16] and in [19] was Active. For the same compound, the outcome in [21] and in data set [22] was Active. The viability at 4 µM in data set [10] is 68.2%. Moreover, the result in [20] was inactive.
